Assay outcomes: PubChem, The Scripps Research Institute Molecular Screening Center
Rows were chosen to be rich in hits. Some 2.7% of all compounds tested hit in one or more screens of this group.
PAFAH1B2 FP inh: PAFAH1B2 (human) inhibition; P68402; recombinant PAFAH1B2, FP-rhodamine activity probe, fluorescence polarization; inhibition, % at 3.39 µM; 340,000 tested, 1.2% active;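 active = inhibition above the mean of all tested compounds plus 3 SD, cut at about 24% in these data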
Target sequence (P68402 whole entry, looked up): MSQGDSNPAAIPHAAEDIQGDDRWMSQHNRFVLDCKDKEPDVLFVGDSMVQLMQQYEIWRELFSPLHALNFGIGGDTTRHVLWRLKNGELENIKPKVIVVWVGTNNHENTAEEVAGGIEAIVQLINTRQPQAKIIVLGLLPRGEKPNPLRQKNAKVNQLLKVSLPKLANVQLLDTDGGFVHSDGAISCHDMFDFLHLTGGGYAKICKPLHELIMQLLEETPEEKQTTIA
RBBP9 inh: inhibitors of human serine hydrolase RBBP9. O75884. AID 1515. recombinant RBBP9, FP-Rh probe fluorescence polarization. inhibition, % at 7.94 µM. 220,000 tested, 0.2% active;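 active = inhibition above the campaign mean of all tested compounds plus 3 SD, cut at about 14% in these data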
Target sequence (O75884 whole entry, looked up): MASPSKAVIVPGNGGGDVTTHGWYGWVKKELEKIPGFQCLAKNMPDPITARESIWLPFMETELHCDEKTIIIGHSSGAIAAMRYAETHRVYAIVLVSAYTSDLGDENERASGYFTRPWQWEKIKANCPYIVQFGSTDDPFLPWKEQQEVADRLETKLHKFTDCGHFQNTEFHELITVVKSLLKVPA
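Measured by: FP readout at 525/598 nm; material: recombinant human RBBP9; also added: Serine-hydrolase probe FP-Rh, 375 nM pre-mixing; medium: Tris buffer pH 8.0, NaCl, Pluronic; replication: one well per compound; doses: one concentration, 7.94 µM nominal, 0.794% DMSO; timing: preincubation 30 min plus labeling 45 min at 25 °C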
PAFAH1B3 FP inh: PAFAH1B3 (human) inhibition; Q15102; recombinant PAFAH1B3, FP-rhodamine probe, fluorescence polarization; 340,000 tested, 0.28% active; inhibition, % at 3.39 µM; AID 492972;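 active = inhibition above the screen-wide average of all tested compounds plus 3 SD, cut at about 25% in these data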
Target sequence (Q15102 whole entry, looked up): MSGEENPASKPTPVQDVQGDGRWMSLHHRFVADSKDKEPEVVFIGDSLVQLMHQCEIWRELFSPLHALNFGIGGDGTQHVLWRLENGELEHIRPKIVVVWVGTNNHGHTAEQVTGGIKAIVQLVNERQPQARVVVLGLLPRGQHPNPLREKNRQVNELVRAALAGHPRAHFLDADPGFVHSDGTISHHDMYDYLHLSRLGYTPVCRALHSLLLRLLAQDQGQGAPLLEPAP
pPAFAH inh: pPAFAH (human) enzyme inhibition; Q13093; recombinant pPAFAH, FP-rhodamine probe fluorescence polarization; inhibition, % at 3.39 µM; 330,000 tested, 1.5% active; AID 463082;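 active = inhibition above the mean inhibition across the screen plus 3 SD, cut at about 25% in these data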;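 note: inhibitors block binding of the rhodamine activity-based probe so polarization drops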
PAFAH2 inh: PAFAH2 (human) inhibition; recombinant PAFAH2, FP-rhodamine activity probe, fluorescence polarization; 340,000 tested, 0.99% active; AID 492956; inhibition, % at 3.39 µM; Q99487;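 active = inhibition above the mean over all tested compounds plus 3 SD, cut at about 30% in these data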;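 note: inhibitors block probe labeling of enzyme so polarization drops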
Large screens that a line does not name were inactive.

O=C(Nc1ccc(Cl)cc1)Nc1ccccc1NS(=O)(=O)c1cccs1	PAFAH1B2 FP inh 26
CN(C)/C=C/C(=O)c1ccc(Cl)cc1	none
CC(C)NS(=O)(=O)c1ccc(OCC(=O)NCc2ccco2)cc1	none
Cc1[nH]c2c(C)cccc2c1CCNC(=O)c1ccc2c(c1[N+](=O)[O-])C(=O)c1ccccc1C2=O	PAFAH1B3 FP inh 40.0
CC(=O)NC(c1ccccc1)c1cc([N+](=O)[O-])c2cccnc2c1O (stereo unspecified)	none
COc1ccc(C2CC(c3cccc(Br)c3)=NN2c2ccc(S(N)(=O)=O)cc2)cc1 (stereo unspecified)	pPAFAH inh 32 (no result: RBBP9 inh)
Oc1ccc(Br)cc1CNc1cccc2cccnc12	none (no result: RBBP9 inh)
CC(C)NS(=O)(=O)c1ccc(NC(=O)C2CC3C=CC2C3)cc1 (stereo unspecified)	none
O=C(COC(=O)/C=C/c1ccc(C(F)(F)F)cc1)NC1CCCC1	none (no result: RBBP9 inh)
COc1ccc(C(=O)Nc2ccc(NC(=O)c3ccccc3)cc2)cc1S(=O)(=O)N1CCOCC1	none (no result: RBBP9 inh)
Clc1ccccc1/C=C/c1ccnc2ccccc12	pPAFAH inh 31
Cc1cnc(NC(=O)C2(c3ccccc3)CC2)s1	PAFAH1B2 FP inh 29
O=C(COC(=O)CC1CC2CCC1C2)Nc1ccccc1Cl (stereo unspecified)	pPAFAH inh 28, PAFAH2 inh 45 (no result: RBBP9 inh)
COC(=O)c1sccc1NC(=O)c1c(F)c(F)c(F)c(F)c1F	none (no result: PAFAH1B2 FP inh, RBBP9 inh, PAFAH1B3 FP inh, PAFAH2 inh)
COc1ccccc1N1CCN(CC(=O)Nc2ccccc2C(=O)NCCc2ccccc2)CC1	none (no result: RBBP9 inh)
CC1CC1C(=O)OCC(=O)Nc1ccc2[nH]c(=O)[nH]c2c1 (stereo unspecified)	none
CC1=CCC(C(=O)O)C(C(=O)Nc2ccc(-c3nc4ccc(C)cc4s3)cc2)C1 (stereo unspecified)	pPAFAH inh 34
O=C(O)C(Cc1c[nH]c2ccccc12)NS(=O)(=O)c1ccccc1 (stereo unspecified)	PAFAH1B2 FP inh 24
CC(C(=O)N(C)C1CCS(=O)(=O)C1)N1C(=O)/C(=C/c2ccc(F)cc2)SC1=S (stereo unspecified)	none (no result: RBBP9 inh)
Cc1cc(C)nc(SCc2ccc(C(=O)N/N=C/c3cccc(O)c3O)cc2)n1	PAFAH1B3 FP inh 36.9, pPAFAH inh 32.2
O=C(O)COc1ccccc1-c1nc(-c2ccccc2)c(-c2ccccc2)[nH]1	PAFAH1B2 FP inh 36 (no result: RBBP9 inh)
O=c1c(Cc2ccc(Cl)cc2Cl)c(O)ccn1Cc1ccc(Cl)cc1	PAFAH1B2 FP inh 28
COc1ccc([C@H]2CC(=O)C=C(c3cc(C(F)(F)F)cc(C(F)(F)F)c3)C2)cc1	none (no result: RBBP9 inh)
CCN(Cc1ccccc1)C(=O)Cn1cc(S(=O)(=O)NC)c(S(=O)(=O)NC)c1	none (no result: RBBP9 inh)
COc1ccc2ccccc2c1C(=O)/C=C\c1ccoc1	pPAFAH inh 27.3
CCOc1ccc(NS(=O)(=O)c2ccc3c(c2)N(C(C)=O)CCO3)cc1	pPAFAH inh 32 (no result: RBBP9 inh)
CC(=O)Nc1ccc(Nc2nc(-c3ccccc3)nc3ccccc23)cc1	pPAFAH inh 28
COc1ccc(N(C(=O)c2ccco2)C(C(=O)NC2CCCCC2)c2ccccc2)cc1 (stereo unspecified)	none
COc1ccccc1CN(C)CC(=O)NC(=O)NC1CCCCC1	pPAFAH inh 34 (no result: RBBP9 inh)
Brc1ccc(CNc2ccc3ncccc3c2)cc1	PAFAH1B2 FP inh 51 (no result: RBBP9 inh, pPAFAH inh)
Cc1cc(C(=O)COC(=O)c2ccc[nH]c2=O)c(C)n1-c1ccccc1F	none
COc1ccccc1/C=C1\S/C(=N/NC(=O)c2cccc(Br)c2)NC1=O	PAFAH2 inh 41
Cc1cccc(-n2cc(-c3ccccc3)c3c(=O)[nH]cnc32)c1	pPAFAH inh 29.9
CC(Sc1ccc(Cl)cc1)C(=O)Nc1ccc(S(=O)(=O)N2CCOCC2)cc1 (stereo unspecified)	PAFAH1B2 FP inh 31
CC(=O)NC(=S)NNC(=O)COc1ccc(Br)cc1	none (no result: pPAFAH inh)
Cc1ccccc1CS(=O)(=O)CCC(=O)N1CCN(c2ccc(N3CCOCC3)nn2)CC1	pPAFAH inh 27.2
O=C(OCC(=O)C12CC3CC(CC(C3)C1)C2)c1ccc(O)cc1O	PAFAH1B2 FP inh 26, PAFAH2 inh 33 (no result: RBBP9 inh)
COC(=O)Cc1c(O)ccn(Cc2ccc(Cl)c(Cl)c2)c1=O	PAFAH1B2 FP inh 28
Cc1ccccc1C(=O)N/N=C1/SCC(=O)N1Cc1ccccc1	none
CC(C)n1ncc2c(C(=O)N3CCN(c4ccc(F)cc4)CC3)cc(-c3ccccc3)nc21	none (no result: RBBP9 inh)
c1ccc(C(c2ccccc2)c2ccn[nH]2)cc1	PAFAH1B2 FP inh 27 (no result: RBBP9 inh)
Cc1ccc(NC(=S)NNC(=O)c2ccc(N3CCOCC3)c([N+](=O)[O-])c2)cc1C	pPAFAH inh 26
Cc1ccc(SCCNC(=O)c2ccc(C)c(S(=O)(=O)Nc3cccc(C)c3)c2)cc1	pPAFAH inh 30
CC(CNC(=O)CN1C(=O)NC2(CCOc3ccccc32)C1=O)c1ccccc1 (stereo unspecified)	PAFAH1B2 FP inh 28 (no result: RBBP9 inh)
CCOc1ccc(C2C(C(C)=O)=C(O)C(=O)N2CCc2c[nH]c3ccccc23)cc1 (stereo unspecified)	none
O=S1(=O)NC(=NCCOCCO)c2ccccc21	none
O=C(COC(=O)/C=C/c1ccccc1)NC1CCS(=O)(=O)C1 (stereo unspecified)	none (no result: RBBP9 inh)
CC(=O)c1cn(C)c(=O)n(C)c1=O	none
COc1ccc(N2CCN(C(=O)CN3C(=O)NC4(CCCc5ccccc54)C3=O)CC2)cc1 (stereo unspecified)	none (no result: RBBP9 inh)
Cc1cc(-n2cnnn2)cc(C)c1S(=O)(=O)N(C)c1ccccc1	none (no result: RBBP9 inh)
Cc1cc(C)c2sc(NC(=O)CN3C(=O)CCC3=O)nc2c1	none
CCC(CC)NC(=O)COC(=O)CCC(=O)c1ccc(Cl)cc1	none
CCN(C(=O)c1ccc(NC(=O)Cc2ccccc2)cc1)c1ccccc1	PAFAH1B2 FP inh 26 (no result: RBBP9 inh, pPAFAH inh)
CCN(CC)S(=O)(=O)c1ccc(O)c(C(=O)OCC(=O)Nc2cc(C)c(C)cc2[N+](=O)[O-])c1	none
COc1ccccc1NS(=O)(=O)c1ccc(C)c(C(=O)NC2CCN(Cc3ccccc3)CC2)c1	none (no result: RBBP9 inh, pPAFAH inh)
O=C(NC(=S)Nc1cnc2ccccc2c1)c1ccccc1	none
Cc1ccc(NS(=O)(=O)c2ccc3c(c2)N(C)CCO3)cc1	pPAFAH inh 28 (no result: RBBP9 inh)
COc1ccccc1CNC(=O)COC(=O)CSc1ccc(C)c(C)c1	none (no result: RBBP9 inh, pPAFAH inh)
Cc1ccc(SCC(=O)OCC(=O)N2CCN(C(=O)c3ccco3)CC2)c(C)c1	pPAFAH inh 34 (no result: RBBP9 inh)
CN(CC(=O)NC(=O)NC1CCCCC1)CC(=O)Nc1ccc(Cl)cc1	PAFAH1B2 FP inh 24 (no result: RBBP9 inh)
CCN(CC1CCCN(CCc2cccc(OC)c2)C1)C(=O)c1ccc(COC)o1 (stereo unspecified)	none (no result: RBBP9 inh)
Oc1ccc(Nc2nc(-c3ccccc3)nc3ccccc23)cc1	none (no result: RBBP9 inh)
CC(Oc1ccc(Br)cc1)C(=O)NCC1(N2CCCCC2)CCCCC1 (stereo unspecified)	none (no result: RBBP9 inh)
CC(=O)NN1C(=O)/C(=C\c2ccc(Br)o2)SC1=S	pPAFAH inh 27.3
Cc1cc(-c2ccccc2)nc(SCc2ccc(C(=O)O)cc2)n1	none (no result: RBBP9 inh, pPAFAH inh)
